Published values of several laboratories.
Target: Cyclin-dependent kinase 3 (CDK3, Homo sapiens, UniProt Q00526)

SMILES | assay | setting | remaining binding [%]
C[C@@H](c1cccc(C#N)c1)n1cc(Cl)cc(C(N)=O)c1=N | cell-free assay, competition with immobilised ligand | 1 µM | 100
N[C@@H]1CCN(c2nccc(-c3cnn4ncccc34)n2)C1 | binding | 1 µM | 100
O=C1CCc2cc(Nc3cc(OC4CCOCC4)c([N+](=O)[O-])cc3Cl)ccc2N1 | cell-free assay, competition with immobilised ligand | 1 µM | 100
CNC(=O)[C@@H]1CC[C@@H](n2c(-c3ccc4cnccc4c3)nc3ccc(C(=O)NCc4cccc(C(N)=O)c4)cc32)C1 | binding, competition with immobilised ligand | 1 µM | 89
O=C(NCCCN1CCOCC1)c1ccc(Nc2ncc(Cl)c(-c3ccc(Cl)s3)n2)cc1 | binding, competition with immobilised ligand | 1 µM | 44
COc1cnc(Nc2cccc(S(N)(=O)=O)c2)nc1N1CCN(c2ccccc2)C(=O)C1 | binding, competition with immobilised ligand | 1 µM | 99
O=C(c1ccc(Nc2nccc(-c3cc4ccccc4s3)n2)cc1)N1CCC(N2CCCC2)CC1 | binding, competition with immobilised ligand | 1 µM | 98
N#Cc1ccccc1CSc1nnc2c(n1)[nH]c1ccccc12 | binding, competition with immobilised ligand | 10 µM | 100
CN(C)c1ncc(F)c(-c2cnn3ncccc23)n1 | binding | 1 µM | 82
Nc1ncc2c(n1)-c1c([nH]c3ccc(C#CC4CC4)cc13)CCCC2 | binding, competition with immobilised ligand | 1 µM | 77
C[C@@H]1CN(c2ccc3ncc(-c4ccc5[nH]nc(C6CC6)c5c4)n3n2)C[C@H](C)O1 | binding, competition with immobilised ligand | 0.5 µM | 90
CC(=O)N1CCC(c2ccc(C(=O)NC3=NCCN3)cc2C(F)(F)F)CC1 | cell-free assay, competition with immobilised ligand | 1 µM | 100
CC1CCCN1c1nccc(-c2cnn3ncccc23)n1 (stereo not drawn) | binding | 1 µM | 100
c1cncc(-c2cccc(Nc3nccc(NC4CCCCC4)n3)c2)c1 | binding, competition with immobilised ligand | 10 µM | 76
N#Cc1ccc(Nc2ccc3[nH]c(=O)[nH]c3c2)c(Cl)c1 | cell-free assay, competition with immobilised ligand | 1 µM | 100
CN(CCCC(F)(F)F)c1nccc(-c2cnn3ncccc23)n1 | binding | 1 µM | 100
Cc1c(NC(=O)c2cc(C(N)=O)nc3cc(F)ccc23)c(C(F)(F)F)nn1Cc1ccc(C#N)cc1 | cell-free assay, competition with immobilised ligand | 1 µM | 95
CN(c1nccc(-c2cnn3ncccc23)n1)C1CC1 | binding | 1 µM | 100
O=C(NCCCN1CCOCC1)c1ccc(Nc2nccc(-c3cc4ccccc4s3)n2)cc1 | binding, competition with immobilised ligand | 1 µM | 95
CCCOc1ccc([C@H]2[C@H](C(=O)O)[C@@H](c3ccc4c(c3)OCO4)CN2CC(=O)Nc2c(CC)cccc2CC)cc1 | cell-free assay, competition with immobilised ligand | 1 µM | 95
O=C(NCC1CCOCC1)c1n[nH]cc1NC(=O)c1c(F)cccc1F | binding, competition with immobilised ligand | 1 µM | 75
